Data reported in ChEMBL document CHEMBL1135691, “Synthesis of novel N-1 (allyloxymethyl) analogues of 6-benzyl-1-(ethoxymethyl)-5-isopropyluracil (MKC-442, emivirine) with improved activity against HIV-1 and its mutants” (J Med Chem, 2002).
“And” between values parts separate entries of the source, which are not always exact repeats. Equal values may be shown once. Where a name gives a salt, the structure may show the parent alone.

What was measured:
[1] = Selective index (CD50 compared to ED50 against HIV-1 IIIB strain).; format: functional
Outline: (§1)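 Ratio of CD50 to ED50. Both values come from 6-day MT-4 MTT assays: uninfected cultures for cytotoxicity, and cultures infected at MOI 0.005 with the named wild-type strain for antiviral effect. Each value was interpolated from inhibition–concentration plots and is the mean of three experiments.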

[2] = test system: MT4; experiment: (§2) Cytotoxic dose required to reduce the viability of normal uninfected MT-4 cells by 50%; format: functional, Homo sapiens; details: read-out: CD50 (the source's name)
[3] = test system: Human immunodeficiency virus 1; experiment: Inhibition of HIV-1 IIIB replication in MT-4-infected wild type cells.; format: functional; details: read-out: ED50 (the source's name)
Outline: (§3)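 MT-4 cells infected with wild-type HIV-1 (IIIB, H9-propagated stock, or HxB2 clone) at MOI 0.005 and cultured 6 days in RPMI 1640 with 10% heat-inactivated FCS and compound dilutions. Infected and uninfected controls without compound run in parallel. Virus expression measured indirectly by MTT. EC50 interpolated from inhibition–concentration plots. Mean of three experiments.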

[4] = test system: Human immunodeficiency virus 1; experiment: (§4) Effective concentration required to achieve 50% inhibition of HIV-1 multiplication in MT-4-infected Y181C strain; format: functional; details: read-out: ED50 (the source's name)
Outline: (§5)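 NNRTI-resistant HIV-1 strains infected MT-4 cells at 0.005 MOI. Cells were cultured with serial compound dilutions in RPMI 1640 with 10% heat-inactivated FCS and antibiotics for 6 days, alongside infected and uninfected no-compound controls. Viral expression was quantified indirectly by MTT assay. EC50 was interpolated from percent-inhibition versus concentration plots. Values are means of three separate experiments.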

[5] = test system: Human immunodeficiency virus 1; experiment: Effective concentration required to achieve 50% inhibition of HIV-1 multiplication in MT-4-infected Y181C+K103N strain; format: functional; details: read-out: ED50 (the source's name); outline: as §5
[6] = test system: Human immunodeficiency virus 1; experiment: Effective concentration required to achieve 50% inhibition of HIV-1 multiplication in MT-4-infected K103N strain; format: functional; details: read-out: ED50 (the source's name); outline: as §5
[7] = test system: Human immunodeficiency virus 1; experiment: as §4; format: functional; details: read-out: ED50 (the source's name); outline: as §5; remark: listed apart in the source
[8] = test system: Human immunodeficiency virus 1; experiment: Effective concentration required to achieve 50% inhibition of HIV-1 multiplication in MT-4-infected wild type cells; format: functional; details: read-out: ED50 (the source's name); outline: as §3
[9] = (§6) Selective index as the ratio of CD50 to that of ED50 against HIV-1 HxB2 strain.; format: functional; outline: as §1
[10] = as §2; format: cell-based, MT4; details: human, read-out: CD50 (the source's name)
[11] = as §6; outline: as §1
[12] = Selective index as the ratio of CD50 to that of ED50 against HIV-1 IIIB strain.; outline: as §1

| Structure (SMILES) | SI [1] | CC50 ([2]; Homo sapiens, MT4) [µM] | EC50 [3] [µM] | EC50 [4] [µM] | EC50 [5] [µM] | EC50 [6] [µM] | EC50 [7] [µM] | EC50 [8] [nM] | SI [9] | CC50 [2] | CC50 [10] [µM] | SI [11] | SI [12] |
| --- | --- | --- | --- | --- | --- | --- | --- | --- | --- | --- | --- | --- | --- |
| CC(C)=CCOCn1c(Cc2cc(C)cc(C)c2)c(C(C)C)c(=O)[nH]c1=O | > 500000 | > 100 | 0.0002 | 19 | 28 |  |  |  |  |  |  |  |  |
| C=C(C)COCn1c(Cc2cccc3ccccc23)c(CC)c(=O)[nH]c1=O | 35 | 35 | 1 |  |  |  |  |  |  |  |  |  |  |
| O=C1Nc2ccc(Cl)cc2[C@@](C#CC2CC2)(C(F)(F)F)O1 [EFAVIRENZ] |  | > 100 | 0.01 |  | 2.7 | 0.35 | 0.04 | 40 |  |  |  |  |  |
| CCc1c(Cc2cc(C)cc(C)c2)n(COCC=C(C)C)c(=O)[nH]c1=O | 120000 | 36 | 0.0003 | 0.34 | > 100 | 0.09 | 0.45 | 0.02 | 3.03e+06 | 61 µM |  |  |  |
| CC(C)=CCOCn1c(Cc2ccccc2)c(C(C)C)c(=O)[nH]c1=O | 1070 | 34 | 0.03 | > 100 | > 100 | 3.8 | > 100 | 30 | 1120 |  | 32 |  |  |
| Cc1ccnc2c1NC(=O)c1cccnc1N2C1CC1 [NEVIRAPINE] | > 263 | > 100 | 0.38 | > 100 | > 100 | 4.3 | 22 | 570 | > 175 |  |  |  |  |
| C=CCOCn1c(Cc2cc(C)cc(C)c2)c(CC)c(=O)[nH]c1=O | 25000 | 100 | 0.004 | 0.32 | 10 | 0.02 | 0.07 | 0.02 | > 5e+06 | > 100 µM |  |  |  |
| C=C(C)COCn1c(Cc2cc(C)cc(C)c2)c(CC)c(=O)[nH]c1=O | > 40000 | > 100 | 0.0025 | 0.36 | 28 | 2.2 | 4 | 8 | > 12500 |  |  |  |  |
| C=CCOCn1c(Cc2cccc3ccccc23)c(CC)c(=O)[nH]c1=O | 32 | 32 | 1 |  |  |  |  |  |  |  |  |  |  |
| CC(C)Nc1cccnc1N1CCN(C(=O)c2cc3cc(NS(C)(=O)=O)ccc3[nH]2)CC1 [DELAVIRDINE MESYLATE] | 700 | 42 | 0.06 | > 100 | > 100 | 3 | 4.5 | 190 | > 221 | > 42 µM |  |  |  |
| CCc1c(Cc2cccc3ccccc23)n(COCC=C(C)C)c(=O)[nH]c1=O | > 333 | > 100 | 0.3 |  |  |  |  |  |  |  |  |  |  |
| C=CCOCn1c(Cc2cc(C)cc(C)c2)c(C(C)C)c(=O)[nH]c1=O | 150000 | 30 | 0.0002 | > 100 | > 100 |  |  |  |  |  |  |  |  |
| C#CCOCn1c(Cc2cc(C)cc(C)c2)c(CC)c(=O)[nH]c1=O | > 33300 | > 100 | 0.003 | > 100 | 3 |  |  |  |  |  |  |  |  |
| C=CCOCn1c(Cc2ccccc2)c(C(C)C)c(=O)[nH]c1=O | > 25000 | > 100 | 0.004 | 100 | > 100 | 0.9 | 3.3 | 3 | > 33300 |  |  |  |  |
| C#CCOCn1c(Cc2ccccc2)c(C(C)C)c(=O)[nH]c1=O | > 14300 | > 100 | 0.007 | > 100 | > 100 |  |  |  |  |  |  |  |  |
| C=C(C)COCn1c(Cc2ccccc2)c(C(C)C)c(=O)[nH]c1=O |  |  | 0.28 | > 100 | > 100 | > 100 | > 100 | 50 |  | 40 µM and > 100 µM |  | > 2000 | 142 |
| C=C(C)COCn1c(Cc2cc(C)cc(C)c2)c(C(C)C)c(=O)[nH]c1=O | > 667000 | > 100 | 0.00015 | 15 | 26 |  |  |  |  |  |  |  |  |
